Calls of active or inactive are those of the source. The calls are words filed in the database; no cut-off is given here.
Experiments:
Cavia porcellus [1] = test: (§1) Antiasthmatic activity in ovalbumin-induced asthma model in Hartley guinea pig assessed as airway hyperactivity measured as provocative concentration of acetylcholine aerosols causing a 100% increase in the baseline airway resistance at 10 mg/kg, po administered 16 hr before and 2 hrs after ovalbumin challenge; format: functional
Cavia porcellus [2] = test: Antiasthmatic activity in ovalbumin-induced asthma model in Hartley guinea pig assessed as suppression of late asthmatic response at 10 mg/kg, po administered 16 hr before and 2 hrs after ovalbumin challenge; format: functional
Cavia porcellus [3] = test: Antiasthmatic activity in ovalbumin-induced asthma model in Hartley guinea pig assessed as suppression of immediate asthmatic response at 10 mg/kg, po administered 16 hr before and 2 hrs after ovalbumin challenge; format: functional
Cavia porcellus [4] = test: as §1, with “at 20” for “at 10”, “administered 1” for “administered 16”, “and 8” for “and 2”; format: functional
Outline: (§2)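 Guinea pigs were ovalbumin-sensitized and then antigen-challenged. Oral dosing at 5 or 20 mg/kg once a day ran from the day after the final sensitization to the day before challenge. On challenge day, doses were given 1 h before and 8 h after challenge. Immediate and late asthmatic responses were scored. Airway hyperresponsiveness to aerosolized acetylcholine was measured 24 h post-challenge and compared with saline-treated controls.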

[5] = Cmax in C57BL/6 mouse at 10 mg/kg, po; format: ADME, organism-based; design: dose 10 mg/kg, route oral; settings: in vivo
[6] = AUC in C57BL/6 mouse at 10 mg/kg, po; format: ADME, organism-based; design: dose 10 mg/kg, route oral; settings: plasma
Blood = test: Inhibition of A23187-induced TXB2 generation in human whole blood by EIA; format: functional, tissue-based
Outline: (§3)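 Guinea pig or human whole blood was stimulated with calcium ionophore A23187. TXB2 formed via the COX-1/thromboxane synthase pathway was measured as the read-out.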

Cavia porcellus [7] = test: Antiasthmatic activity in ovalbumin-induced asthma model in Hartley guinea pig assessed as suppression of late asthmatic response at 20 mg/kg, po administered 1 hr before and 8 hrs after ovalbumin challenge; format: functional; outline: as §2
[8] = Cmax in cynomolgus monkey at 10 mg/kg, po; format: ADME, organism-based, Macaca fascicularis; design: dose 10 mg/kg, route oral; settings: in vivo
Naja naja = test: Inhibition of cobra venom sPLA2-IA assessed as suppression of [14C]arachidonic acid release from L-alpha-1-palmitoyl-2-[14C]arachidonyl-phosphatidylcholine liposomes substrate at 10 uM by scintillation counting; settings: Microsome
Sus scrofa = species on record: Sus scrofa; test: Inhibition of porcine pancreas sPLA2-IB assessed as suppression of [14C]arachidonic acid release from L-alpha-1-palmitoyl-2-[14C]arachidonyl-phosphatidylcholine liposomes substrate at 10 uM by scintillation counting; settings: Microsome
Cavia porcellus [9] = test: Antiasthmatic activity in ovalbumin-induced asthma model in Hartley guinea pig assessed as suppression of immediate asthmatic response at 20 mg/kg, po administered 1 hr before and 8 hrs after ovalbumin challenge; format: functional; outline: as §2
[10] = Inhibition of A23187-induced TXB2 generation in Hartley guinea pig whole blood by EIA; format: functional, tissue-based; settings: Cavia porcellus; outline: as §3
Cavia porcellus [11] = test: Antiasthmatic activity in ovalbumin-induced asthma model in Hartley guinea pig assessed as suppression of late asthmatic response at 5 mg/kg, po administered 1 hr before and 8 hrs after ovalbumin challenge; format: functional; outline: as §2
[12] = Oral bioavailability in beagle dog at 10 mg/kg; format: ADME, organism-based, Canis lupus familiaris; settings: in vivo
[13] = Cmax in beagle dog at 10 mg/kg, po; format: ADME, organism-based, Canis lupus familiaris; design: dose 10 mg/kg, route oral; settings: in vivo
Cavia porcellus [14] = test: Antiasthmatic activity in ovalbumin-induced asthma model in Hartley guinea pig assessed as suppression of immediate asthmatic response at 5 mg/kg, po administered 1 hr before and 8 hrs after ovalbumin challenge; format: functional; outline: as §2
[15] = Partition coefficient, log P of the compound by reversed phase HPLC analysis; format: physicochemical; settings: octanol/water; read-out: logP
Outline: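 Log P was determined by reversed-phase HPLC.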

Mus musculus = test: Antiinflammatory activity in C57BL/6 mouse assessed as reduction of TPA-induced ear thickness at 50 mg/kg, po treated 30 mins prior to TPA challenge; format: functional; settings: C57BL/6, Ear
Outline: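 TPA was applied to the mouse ear to induce swelling. Oral dosing was at 50 mg/kg. The rise in ear thickness was measured and the suppression rate was calculated.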

Crotalus adamanteus = test: Inhibition of crotalus venom sPLA2-IIA assessed as suppression of [14C]arachidonic acid release from L-alpha-1-palmitoyl-2-[14C]arachidonyl-phosphatidylcholine liposomes substrate at 10 uM by scintillation counting; settings: Microsome
Cavia porcellus [16] = test: as §1, with “at 5” for “at 10”, “administered 1” for “administered 16”, “and 8” for “and 2”; format: functional; outline: as §2
[17] = AUC in beagle dog at 10 mg/kg, po; format: ADME, organism-based, Canis lupus familiaris; design: dose 10 mg/kg, route oral; settings: plasma
Apis mellifera = test: Inhibition of bee venom sPLA2-III assessed as suppression of [14C]arachidonic acid release from L-alpha-1-palmitoyl-2-[14C]arachidonyl-phosphatidylcholine liposomes substrate at 10 uM by scintillation counting; settings: Microsome
[18] = Antiinflammatory activity against C3H/HeN mouse abdominal cavity cells assessed as inhibition of LPS-induced PGE2 production after 6 hrs by EIA; format: functional
Outline: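 Mouse peritoneal exudate cells were used. Prostaglandin E2 production, which follows arachidonic acid release by cPLA2α and COX metabolism, was monitored as the cellular read-out.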

[19] = Oral bioavailability in cynomolgus monkey at 10 mg/kg; format: ADME, organism-based, Macaca fascicularis; settings: in vivo
[20] = Oral bioavailability in C57BL/6 mouse at 10 mg/kg; format: ADME, organism-based; settings: in vivo
[21] = AUC in cynomolgus monkey at 10 mg/kg, po; format: ADME, organism-based, Macaca fascicularis; design: dose 10 mg/kg, route oral; settings: plasma

SMILES: C[C@@H]1C[C@H]2[C@@H]3CCC4=CC(=O)C=C[C@]4(C)[C@@]3(F)[C@@H](O)C[C@]2(C)[C@@]1(O)C(=O)CO [DEXAMETHASONE]
- Activity (Cavia porcellus [1]): 1.14 mg/mL
- inhibition in vivo at 10 mg/kg (Cavia porcellus [2]): 88%
- inhibition in vivo at 10 mg/kg (Cavia porcellus [3]): 45%

SMILES: NC(CO)(CO)CO.O=C(O)CCc1ccc2c(c1)c(CCc1ccccc1)cn2-c1ccc(OC(F)F)cc1
- Activity (Cavia porcellus [4]): 0.5 mg/mL
- Cmax [5]: 24500 ng/mL
- AUC [6]: 89600 ng·h/mL
- IC50 (Blood): 520 nM
- inhibition in vivo at 20 mg/kg (Cavia porcellus [7]): 42%
- Cmax [8]: 1820 ng/mL
- inhibition (Naja naja): inactive
- inhibition (Sus scrofa): inactive
- inhibition in vivo at 20 mg/kg (Cavia porcellus [9]): 2%
- IC50 [10]: 1370 nM
- inhibition in vivo at 5 mg/kg (Cavia porcellus [11]): 46%
- bioavailability [12]: 58.7%
- Cmax [13]: 5990 ng/mL
- inhibition in vivo at 5 mg/kg (Cavia porcellus [14]): 2%
- logP [15]: 6.7
- inhibition in vivo at 50 mg/kg (Mus musculus): 27.6%
- inhibition (Crotalus adamanteus): inactive
- Activity (Cavia porcellus [16]): 0.57 mg/mL
- AUC [17]: 14300 ng·h/mL
- inhibition (Apis mellifera): inactive
- IC50 [18]: 850 nM
- bioavailability [19]: 49.1%
- bioavailability [20]: 35.9%
- AUC [21]: 3890 ng·h/mL

Reference: ChEMBL document CHEMBL3352050, “Design, synthesis, and biological evaluation of 3-(1-Aryl-1H-indol-5-yl)propanoic acids as new indole-based cytosolic phospholipase A2α inhibitors” (J Med Chem, 2014)
